According to ChEMBL document CHEMBL2040792, “New chromene scaffolds for adenosine A(2A) receptors: synthesis, pharmacology and structure-activity relationships” (Eur J Med Chem, 2012):

Columns and labels:
[1] = biological target: T1, Adenosine receptor A2a (Homo sapiens, UniProt P29274); assay: Antagonist activity at human adenosine A2A receptor expressed in CHO cells assessed as inhibition of NECA-induced cAMP accumulation incubated for 15 mins prior to NECA-induction measured after 15 mins by enzyme immunoassay relative to control; type: functional, cell-based
How it was run: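 Stably transfected CHO cells grown with dialyzed FBS, washed in DMEM F-12 with 25 mM HEPES pH 7.4 and 30 μM rolipram. Antagonist preincubated 15 min, then NECA (0.1 nM-1 mM) added for a further 15 min. cAMP measured by enzyme immunoassay. NECA curves fitted to a sigmoidal equation; pKB derived from the EC50 shift at one antagonist concentration.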

[2] = biological target: T2, Adenosine receptor A2b (Homo sapiens) (UniProt P29275); assay: Displacement of [3H]DPCPX from human adenosine A2B receptor expressed in HEK293 cells at 10 uM after 30 mins by beta scintillation counting; type: cell-based
T2 sequence (whole entry): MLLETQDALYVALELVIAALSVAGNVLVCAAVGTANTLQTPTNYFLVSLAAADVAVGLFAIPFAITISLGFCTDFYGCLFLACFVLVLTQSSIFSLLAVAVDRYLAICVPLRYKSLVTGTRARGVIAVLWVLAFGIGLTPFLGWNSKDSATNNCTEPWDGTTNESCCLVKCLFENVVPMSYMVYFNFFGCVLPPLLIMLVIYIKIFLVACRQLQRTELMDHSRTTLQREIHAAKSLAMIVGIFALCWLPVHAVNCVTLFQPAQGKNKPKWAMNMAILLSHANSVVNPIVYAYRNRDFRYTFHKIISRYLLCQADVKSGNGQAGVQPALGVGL
How it was run: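 Percent inhibition at 10 µM in HEK-293-A2B membranes (18 µg protein), pH 6.5 Tris buffer with benzamidine, bacitracin and adenosine deaminase. 35 nM [3H]DPCPX, 30 min at 25 °C, in duplicate. Nonspecific binding with 400 µM NECA.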

[3] = biological target: T1, Adenosine receptor A2a; assay: Displacement of [3H]ZM241385 from human adenosine A2A receptor expressed in human HeLa cells after 30 mins by beta scintillation counting; type: cell-based
How it was run: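 HeLa-A2A membranes (10 µg protein) in 50 mM Tris-HCl, 1 mM EDTA, 10 mM MgCl2, 2 UI/mL adenosine deaminase, pH 7.4, with 3 nM [3H]ZM241385. Nonspecific binding with 50 µM NECA. Incubated 30 min at 25 °C, in duplicate. Six concentrations (10 nM-100 µM); IC50 by nonlinear regression, converted to Ki by Cheng-Prusoff.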

[4] = biological target: T1, Adenosine receptor A2a; assay: Displacement of [3H]ZM241385 from human adenosine A2A receptor expressed in human HeLa cells at 10 uM after 30 mins by beta scintillation counting; type: cell-based
How it was run: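 Single-point screen at 10 µM on HeLa-A2A membranes (10 µg protein), Tris/EDTA/MgCl2 buffer with adenosine deaminase, pH 7.4. 3 nM [3H]ZM241385, 30 min at 25 °C, in duplicate. Nonspecific binding with 50 µM NECA. Percent inhibition.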

[5] = biological target: T3, Adenosine receptor A1 (Homo sapiens) (UniProt P30542); assay: Displacement of [3H]DPCPX from human adenosine A1 receptor expressed in CHO cells at 10 uM after 60 mins by beta scintillation counting; type: cell-based
T3 sequence (whole entry): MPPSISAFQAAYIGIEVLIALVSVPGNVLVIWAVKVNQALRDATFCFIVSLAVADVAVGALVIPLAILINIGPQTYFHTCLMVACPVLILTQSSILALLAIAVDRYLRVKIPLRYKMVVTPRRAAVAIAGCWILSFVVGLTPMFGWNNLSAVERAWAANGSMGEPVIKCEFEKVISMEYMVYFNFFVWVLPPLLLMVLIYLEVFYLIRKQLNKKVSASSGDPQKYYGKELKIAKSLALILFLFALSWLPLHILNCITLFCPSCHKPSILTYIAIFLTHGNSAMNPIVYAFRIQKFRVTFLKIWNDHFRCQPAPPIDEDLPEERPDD
How it was run: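 CHO-A1 membranes (15 µg protein) in Hepes/NaCl/MgCl2 buffer with adenosine deaminase, pH 7.4. Test compound at 10 µM with 2 nM [3H]DPCPX, 60 min at 25 °C, in duplicate. Nonspecific binding with 10 µM (R)-PIA. Percent inhibition read after filtration.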

[6] = biological target: T4, Adenosine receptor A3 (Homo sapiens) (UniProt P0DMS8); assay: Displacement of [3H]NECA from human adenosine A3 receptor expressed in human HeLa cells at 10 uM after 180 mins by beta scintillation counting; type: cell-based
T4 sequence (whole entry): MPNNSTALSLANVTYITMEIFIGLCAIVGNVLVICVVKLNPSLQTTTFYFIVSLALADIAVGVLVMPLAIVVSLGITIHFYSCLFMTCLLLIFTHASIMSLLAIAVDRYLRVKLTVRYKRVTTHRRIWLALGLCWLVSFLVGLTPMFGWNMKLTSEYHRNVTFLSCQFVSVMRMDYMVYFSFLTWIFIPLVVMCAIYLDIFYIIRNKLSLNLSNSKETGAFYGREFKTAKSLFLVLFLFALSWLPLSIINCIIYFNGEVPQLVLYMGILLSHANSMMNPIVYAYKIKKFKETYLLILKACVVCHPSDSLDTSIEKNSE
How it was run: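 HeLa-A3 membranes (90 µg protein) in 50 mM Tris-HCl, 1 mM EDTA, 5 mM MgCl2, 2 UI/mL adenosine deaminase, pH 7.4. Test compound at 10 µM with 30 nM [3H]NECA, 180 min at 25 °C, in triplicate. Nonspecific binding with 100 µM (R)-PIA. Percent inhibition read after GF/B filtration.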

[7] = biological target: T5, Adenosine receptor A2b (Homo sapiens, UniProt P29275); assay: Displacement of [3H]DPCPX from human adenosine A2B receptor expressed in HEK293 cells after 30 mins by beta scintillation counting; type: cell-based
T5 sequence (P29275 whole entry): T2 sequence (whole entry)
How it was run: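 HEK-293-A2B membranes (18 µg protein) in 50 mM Tris-HCl, 1 mM EDTA, 10 mM MgCl2, 0.1 mM benzamidine, 10 µg/mL bacitracin, 2 UI/mL adenosine deaminase, pH 6.5, with 35 nM [3H]DPCPX. Nonspecific binding with 400 µM NECA. Incubated 30 min at 25 °C, in duplicate. Six concentrations (10 nM-100 µM); IC50 by nonlinear regression, Ki by Cheng-Prusoff.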

[8] = biological target: T6, Adenosine receptor A1 (Homo sapiens, UniProt P30542); assay: Displacement of [3H]DPCPX from human adenosine A1 receptor expressed in CHO cells after 60 mins by beta scintillation counting; type: cell-based
T6 sequence (P30542 whole entry): T3 sequence (whole entry)
How it was run: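 CHO-A1 membranes (15 µg protein) in 20 mM Hepes, 100 mM NaCl, 10 mM MgCl2, 2 UI/ml adenosine deaminase, pH 7.4, with 2 nM [3H]DPCPX. Nonspecific binding defined with 10 µM (R)-PIA. Incubated 60 min at 25 °C, run in duplicate, then filtered. Six concentrations tested (10 nM-100 µM); IC50 from nonlinear regression, Ki by Cheng-Prusoff.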

T1 sequence (P29274 whole entry): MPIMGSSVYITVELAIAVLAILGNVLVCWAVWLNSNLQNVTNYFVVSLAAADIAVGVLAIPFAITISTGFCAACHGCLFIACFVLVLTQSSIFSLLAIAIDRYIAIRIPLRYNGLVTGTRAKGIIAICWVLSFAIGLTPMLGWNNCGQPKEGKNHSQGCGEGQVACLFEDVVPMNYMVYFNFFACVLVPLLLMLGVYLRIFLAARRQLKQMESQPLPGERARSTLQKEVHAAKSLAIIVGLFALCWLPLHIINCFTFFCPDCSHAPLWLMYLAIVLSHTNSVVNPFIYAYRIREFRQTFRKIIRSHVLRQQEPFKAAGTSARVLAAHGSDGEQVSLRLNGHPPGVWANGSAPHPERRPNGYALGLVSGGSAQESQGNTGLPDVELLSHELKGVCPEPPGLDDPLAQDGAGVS

SMILES	pKb [1]	inhibition [2]	Ki [3]	inhibition [4]	inhibition [5]	inhibition [6]	Ki [7]	Ki [8]
COc1cccc2cc(C(=O)NC3CCCCC3)c(=N)oc12	6.1	> 70%	0.398 µM	> 70%	40%	16%	20 µM	
COc1cccc2cc(C(=O)NC3CCCC3)c(=N)oc12		47%	0.398 µM	> 70%	> 70%	20%		3.16 µM
COC(=O)/C(C#N)=C/c1cccc(OC)c1O		> 70%	0.316 µM	> 70%	> 70%	45%	1 µM	2.51 µM
COc1cccc2cc(C(=O)NCCCN3CCN(CCCNC(=O)c4cc5cccc(OC)c5oc4=N)CC3)c(=N)oc12		> 70%	0.316 µM	> 70%	> 70%	20%	10 µM	2.51 µM
COc1cccc2cc(C(=O)NCCCOCCCCOCCCNC(=O)c3cc4cccc(OC)c4oc3=N)c(=N)oc12	6.36	44%	0.398 µM	> 70%	30%	23%		

Continued, values first:

pKb [1]	inhibition [2]	Ki [3]	inhibition [4]	inhibition [5]	inhibition [6]	Ki [7]	Ki [8]	SMILES
6.54	> 70%	0.126 µM	> 70%	35%	30%	0.631 µM		COc1cccc2cc(C(=O)NCCc3ccc(O)cc3)c(=N)oc12
	43%	0.501 µM	> 70%	> 70%	15%		6.31 µM	COCCNC(=O)c1cc2cccc(OC)c2oc1=N
6.59	> 70%	0.0794 µM	> 70%	> 70%	33%	0.316 µM	0.398 µM	COc1cccc2cc(C(N)=O)c(=N)oc12
